A selection: hits, their analogues and other compounds. The true share with any hit is near 4.2%.
HDAC3 inh: human HDAC3 inhibition | O15379 | recombinant HDAC3, fluorogenic peptide/trypsin coupled, fluorescence | inhibition, % at 8.3 µM | hit rate 0.15% among 320,000; in the data active = inhibition above about 26%, passing the limit was not always enough
SENP1 FRET inh: blocks the human SENP1 SUMO protease catalytic domain. hit rate 0.21% among 360,000. inhibition, % at 10 µM. recombinant SENP1 catalytic domain, CyPet-SUMO1-YPet FRET cleavage. Q9P0U3;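 active = inhibition at least 30% at 10 µM, raw YFP signal under a set limit, fluorescence ratio 0.5 to 1.5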;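 note: 0% = enzyme with DMSO and 100% = no enzyme wells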
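System: Recombinant human SENP1 catalytic domain, His6-tagged | Incubation: Enzyme reaction for 50 min at room temperature, dark | Medium: Tris pH 8 with BME, BSA, NP40 and catalase | Also added: 25 nM SUMO1 FRET substrate | Compound: 10 µM single point, 0.5% DMSO | Measured by: FRET fluorescence in CFP and YFP emission channels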
M18AAP inhibitor: blocks P. falciparum M18 aspartyl aminopeptidase; AID 1822; recombinant PfM18AAP, H-Glu-NHMec fluorogenic cleavage; hit rate 1.2% among 290,000; inhibition, % at 7.35 µM;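 active = inhibition above the campaign mean inhibition over all tested compounds plus 3 SD, cut at about 28% in these data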;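 note: 0% = plate median of test compound wells and 100% = 2 mM ZnCl2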
CTSL1 counter: cathepsin L1 inhibition, PFM18AAP counter-screen; inhibition, % at 5.96 µM; AID 1906; hit rate 0.49% among 300,000; recombinant F. hepatica cathepsin L1, Z-Leu-Arg-MCA fluorescence;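 active = inhibition above the mean of all tested compounds plus 3 SD, set per screening campaign, cut at about 17% in these data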;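 note: 0% = plate median of test compound wells and 100% = 1 µM Z-Phe-Ala-diazomethylketone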
AHR activator: human AHR activation. P35869. AHR-responsive luciferase reporter cells, luminescence. activation, % at 5 µM. hit rate 2.5% among 320,000; in the data active = activation above about 47%;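 note: 0% = vehicle wells and 100% = reference agonist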
Target sequence (P35869 whole entry, looked up): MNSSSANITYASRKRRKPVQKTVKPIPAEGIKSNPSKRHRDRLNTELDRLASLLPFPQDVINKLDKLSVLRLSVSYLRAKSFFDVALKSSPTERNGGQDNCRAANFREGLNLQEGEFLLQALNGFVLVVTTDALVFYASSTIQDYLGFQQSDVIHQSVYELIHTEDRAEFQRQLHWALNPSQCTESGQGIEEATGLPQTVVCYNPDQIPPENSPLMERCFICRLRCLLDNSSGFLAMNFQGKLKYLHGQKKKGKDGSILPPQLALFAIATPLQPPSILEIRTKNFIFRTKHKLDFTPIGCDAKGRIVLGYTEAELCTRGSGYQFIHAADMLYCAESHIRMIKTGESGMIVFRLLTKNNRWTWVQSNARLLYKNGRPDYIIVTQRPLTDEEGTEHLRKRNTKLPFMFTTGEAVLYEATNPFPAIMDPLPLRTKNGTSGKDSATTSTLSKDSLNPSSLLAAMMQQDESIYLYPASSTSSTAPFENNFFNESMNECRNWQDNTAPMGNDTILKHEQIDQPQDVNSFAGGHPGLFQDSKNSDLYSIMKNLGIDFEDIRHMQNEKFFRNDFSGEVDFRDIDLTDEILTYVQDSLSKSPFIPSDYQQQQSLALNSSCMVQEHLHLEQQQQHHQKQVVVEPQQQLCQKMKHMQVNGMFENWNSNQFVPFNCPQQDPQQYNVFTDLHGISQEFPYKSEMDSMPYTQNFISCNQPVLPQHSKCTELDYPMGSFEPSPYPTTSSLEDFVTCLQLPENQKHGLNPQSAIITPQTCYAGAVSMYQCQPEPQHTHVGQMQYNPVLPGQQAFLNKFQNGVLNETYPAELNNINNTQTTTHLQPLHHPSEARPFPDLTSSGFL
FXN GAA850 act: activators of GAA850 frataxin (FXN) promoter; activation, % at 6 µM; HEK293 lucGAA850 FXN promoter luciferase reporter, 24 h; percent of 10 µM SAHA response; hit rate 0.56% among 360,000; AID 540364;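 active = activation above the average of all compounds screened plus 3 SD, cutoff fixed separately per campaign, cut at about 7.5% in these data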;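 note: 0% = DMSO wells and 100% = 10 µM SAHA wells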
GAA30 FXN cntr: GAA30 FXN promoter activation counter-screen | activation, % at 6 µM | HEK293 lucGAA30 FXN promoter luciferase, 24 h; DMSO = 0%, 5 µM ipriflavone = 100% | hit rate 66% among 1,900 | AID 588350 | shares compounds with FXN GAA850 act;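 active = mean activation above the mean of solvent-only control wells plus 3 SD, cut at about 22% in these data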;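 note: counterscreen of GAA850 promoter hits where activity marks nonselective or luminescence artifacts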
GAA850 confirm: GAA850 FXN promoter activation confirmation; shares compounds with FXN GAA850 act; HEK293 lucGAA850 FXN promoter luciferase reporter, 24 h; 100% = activation by SAHA; activation, % at 6 µM; hit rate 86% among 1,900;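 active = mean activation above a set limit taken from the primary screen, cut at about 8% in these data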;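 note: 0% = DMSO wells and 100% = 10 µM SAHA wells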
An asterisk follows results filed as active; . = no result shown.

SMILES | HDAC3 inh | SENP1 FRET inh | M18AAP inhibitor | CTSL1 counter | AHR activator | FXN GAA850 act | GAA30 FXN cntr | GAA850 confirm
c1ccc(Cn2nc(-c3ccccc3)nc2-c2ccccc2)cc1 | . | 0.0 | -3.2 | -2.9 | 2.9 | 3.6 | . | .
CC(=O)Nc1ccc(/C=N/N2CCCCC2)cc1 | 12.4 | 2.9 | -12.8 | 4.3 | 1.1 | 7.6* | 86.5* | 29.3*
COc1ccc(C(=O)C(C)N(C(=O)c2ccc(Cl)cc2Cl)N2C(=O)C3C4C=CC(C4)C3C2=O)cc1 (centres undefined) | 2.7 | 0.4 | -9.0 | 2.4 | -1.2 | 7.8* | 24.9* | 14.2*
COc1ccc(CCC(=O)NC2CCC(C)CC2)cc1 (centres undefined) | 4.1 | 0.9 | -1.2 | -0.5 | 0.1 | -1.1 | . | .
Cc1ccc(-n2ccn(CC(=O)NCCc3ccccc3)c(=O)c2=O)cc1C | 1.2 | 2.4 | -3.8 | -2.2 | 3.2 | 1.9 | . | .
Cc1ccsc1/C=N/N1CCN(c2ccccn2)CC1 | 2.9 | -0.1 | 5.6 | 5.5 | -5.4 | 3.4 | . | .
COc1cccc(CN2CCC2(C)C(=O)Nc2cccc(NS(C)(=O)=O)c2)c1OC (centres undefined) | . | -2.5 | . | . | . | -1.7 | . | .
CCN1C(=O)[C@H]2[C@@H](c3ccc(C)cc3)N3C(=O)N(c4cccc(Br)c4)C(=O)[C@@]3(CC(C)C)[C@H]2C1=O | 1.7 | -1.1 | . | -5.0 | 0.8 | 15.6* | 21.9* | 11.4*
O=C(Nc1ccc(Cl)cc1)c1ccc2c(=O)n3c(nc2c1)CCCCC3 | . | -1.2 | 4.3 | 3.0 | 6.7 | 18.0* | 62.8* | 24.8*
COc1cccc(OCCNc2cc(N3CCOCC3)ccc2[N+](=O)[O-])c1 | 0.9 | 3.4 | -8.7 | 1.1 | 34.5 | 10.0* | 67.5* | 30.7*
COc1ccc(C(=O)Nn2cnc3ccccc3c2=O)c(OC)c1 | -0.1 | -10.0 | -1.8 | 1.4 | 36.1 | 3.0 | . | .
COc1ccc(S(=O)(=O)N2CCOC23CCN(S(=O)(=O)c2cc(F)ccc2F)CC3)cc1 | 6.6 | -0.7 | . | 2.3 | -0.2 | -0.1 | . | .
CCOC(=O)C(C)Oc1cccc2c(=O)n(CC(=O)Nc3ccc4c(c3)OCCO4)ccc12 (centres undefined) | -13.6 | 1.6 | 5.5 | 1.1 | -1.3 | 11.4* | 4.2 | -0.6
CCCNC(=O)C(Cc1ccccc1)NC(=O)Cc1ccccc1 (centres undefined) | 1.0 | 0.3 | . | . | -0.6 | -2.6 | . | .
COC(=O)[C@@]1(C)[C@H]2C(=O)N(Cc3ccccc3)C(=O)[C@H]2[C@H]2CN=C(SCc3ccc(C)cc3)N21 | . | 0.6 | . | . | . | 10.4* | 32.4* | 12.2*
O=C1CC(Sc2nnc(-c3ccccc3)o2)C(=O)N1c1ccccc1 (centres undefined) | 6.4 | 4.6 | -117.0 | 1.4 | -3.5 | 0.6 | . | .
Cc1oc(/N=C/c2ccccc2O)c(C#N)c1C | 9.1 | -10.4 | 5.0 | -8.0 | 20.1 | 1.5 | . | .
Cc1noc(C)c1S(=O)(=O)N(CC(=O)NC1CCCC1)c1ccc(C(C)C)cc1 | 2.9 | 0.9 | 4.3 | 0.8 | 1.4 | 1.6 | . | .
Cc1ccc2c(COC(=O)c3ccccc3Cl)cc(=O)oc2c1 | -2.6 | 0.0 | -1.4 | 1.1 | 0.2 | 8.5* | 126.3* | 42.4*
CCOC(=O)c1c(NC(=O)c2ccoc2C)sc(C)c1C | 0.1 | 0.7 | -8.7 | 1.7 | -0.5 | 0.9 | . | .
O=C(Nc1ccc(Br)cc1Cl)c1ccc2c(=O)n3c(nc2c1)CCC3 | -3.8 | -5.9 | . | 4.3 | 10.8 | 7.9* | 87.5* | 23.4*
CC[C@@]1(C(=O)OC)N[C@H](CN(C)C(=O)Nc2ccccc2)[C@@H]2C(=O)N(Cc3ccccc3)C(=O)[C@@H]21 | . | 1.4 | . | . | 2.1 | 11.7* | 16.5 | 7.1
O=C1NC[C@H](CCCCN2C[C@H](Cc3ccc(O)cc3)N(CC3CCCCC3)C(=O)C2=O)N(Cc2ccccc2)C1=O | . | 3.0 | . | . | . | . | . | .
COc1cccc(OC)c1NC(=O)CN1CCN(C)CC1 | 4.1 | -0.9 | -6.5 | 0.7 | -0.2 | 2.0 | . | .
CCN(CC)c1ccc(/C=C2/SC(=O)N(C(C)C)C2=O)o1 | . | -22.2 | -0.3 | . | . | 8.0* | 96.0* | 31.8*
SMILES | HDAC3 inh | SENP1 FRET inh | M18AAP inhibitor | CTSL1 counter | AHR activator | FXN GAA850 act | GAA30 FXN cntr | GAA850 confirm
Cc1ccc2[nH]c(-c3cccc(N)c3)cc2c1 | -42.3 | -4.7 | -3.4 | 0.8 | 16.5 | 1.9 | . | .
CCOC(=O)C1=C(C)NC2=C(C(=O)CCC2)C1c1cn(Cc2ccc(Cl)cc2Cl)nc1-c1ccccc1 (centres undefined) | -11.0 | -67.3 | -0.1 | 0.4 | 3.0 | 12.9* | 22.2* | 7.8*
CC[C@@]1(C(=O)OC)N[C@H](CN(C)C(=O)Nc2ccc(C(F)(F)F)cc2)[C@@H]2C(=O)N(Cc3ccccc3)C(=O)[C@@H]21 | 14.2 | -0.3 | . | . | 1.8 | 8.9* | 26.9* | 11.3*
Cc1sc(NC(=O)C2C3CCC(O3)C2C(=O)O)nc1-c1ccc(CC(C)C)cc1 (centres undefined) | 10.4 | 0.7 | -2.5 | -2.5 | 3.8 | 13.2* | 62.2* | 26.5*
CCN1C(=O)[C@H]2[C@@H](c3ccccc3)N3C(=O)N(c4cccc(F)c4)C(=O)[C@@]3(CC(C)C)[C@H]2C1=O | -2.6 | 3.1 | 2.4 | 0.6 | 0.1 | 8.8* | 25.4* | 7.1
CC(=O)c1c(C)[nH]c(C(=O)NNC(=O)c2ccc(C)cc2)c1C | -0.5 | 2.3 | . | . | -0.8 | 0.9 | . | .
C[C@H](NC(=O)c1ncn2c1C(=O)NC[C@H]2C)c1ccccc1 | . | 2.7 | . | . | . | -1.4 | . | .
O=C(Nc1ccc(Br)cn1)c1cccc(-c2cc3ccccc3oc2=O)c1 | -8.6 | -2.6 | 1.5 | -1.2 | 21.6 | 9.4* | 117.8* | 32.9*
COc1ccc(C(C)(O)c2nc(-c3cccc(O)c3)cs2)cc1 (centres undefined) | . | 0.1 | . | . | . | -0.9 | . | .
N#C/C(=C\c1cccs1)C(=O)Nc1ccccn1 | -5.8 | -69.3 | -0.8 | 4.2 | -1.2 | 8.9* | 106.1* | 33.7*
OCCCc1nc2n(n1)C(c1cccs1)C=C(c1ccc(Br)cc1)N2 (centres undefined) | 0.1 | . | -5.8 | -0.3 | -12.3 | . | . | .
CCCCCCCCN1C(=O)[C@H](CC(=O)NCc2ccc(C)o2)C[C@@]2(C(=O)OC)CCCCC=C12 | . | -4.2 | . | . | . | . | . | .
O=C(O)Cn1c2ccccc2c2nc3ccccc3nc21 | . | -50.9 | . | . | . | 10.2* | 104.5* | 33.0*
Nc1nc2sc3c(c2c(=O)s1)CCCC3 | 1.5 | 0.1 | 1.1 | 3.6 | 2.4 | 8.2* | 69.8* | 27.8*
CCOC(=O)c1c(NC(=O)C2C3CCC(O3)C2C(=O)O)sc(C)c1-c1ccc(C)cc1 (centres undefined) | -4.3 | 0.9 | -1.1 | 2.0 | 0.7 | -0.5 | . | .
Cn1cnc2cc(NC(=O)c3ccc(Cl)cc3)ccc21 | 10.1 | 0.3 | -0.9 | -1.4 | -5.0 | 9.3* | 95.3* | 42.2*
COc1ccc(NC(=O)COc2ccc(/C=N/n3c(C)nnc3C)cc2OC)cc1 | 5.7 | -1.5 | -2.5 | 4.6 | 2.1 | 8.0* | 37.0* | 12.4*

Source: PubChem BioAssay
